Tested on: HEK-293T
Experiment: Multiplex assay against HEK293T;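 as to Population Tubulin-Different-Phenotype (%): share of the cells with healthy nuclei that show this phenotype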
Assay type: toxicity, cell-based
Conditions: human
Summary of the method: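 Tubulin, mitochondrial-mass and membrane-permeability phenotypes are per cents of healthy-nucleus cells. Cells were gated by CellPathfinder machine learning into Hoechst high-intensity objects or normal cells, normal cells into healthy, pyknosed or fragmented nuclei, and pyknosed cells into mitotic or apoptotic. Before that, live cells stained at seeding with Hoechst33342, BioTracker Green Microtubule Cytoskeleton Dye, MitoTracker Red and Annexin V Alexa Fluor 680 were imaged on a CQ1 microscope at 37°C and 5% CO2 after compound addition.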

[1] = 12 h, 1 µM, compound concentration 1 uM, replicate 1
[2] = 12 h, 1 µM, compound concentration 1 uM, replicate 2
[3] = 12 h, 10 µM, compound concentration 10 uM, replicate 1
[4] = 12 h, 10 µM, compound concentration 10 uM, replicate 2
[5] = 24 h, 1 µM, compound concentration 1 uM, replicate 1
[6] = 24 h, 1 µM, compound concentration 1 uM, replicate 2
[7] = 24 h, 10 µM, compound concentration 10 uM, replicate 1
[8] = 24 h, 10 µM, compound concentration 10 uM, replicate 2
[9] = 48 h, 1 µM, compound concentration 1 uM, replicate 1
[10] = 48 h, 1 µM, compound concentration 1 uM, replicate 2
[11] = 48 h, 10 µM, compound concentration 10 uM, replicate 1
[12] = 48 h, 10 µM, compound concentration 10 uM, replicate 2

In the case of `N#CCNC(=O)c1ccc(-c2ccnc(Nc3ccc(N4CCOCC4)cc3)n2)cc1` [MOMELOTINIB], the “Population Apoptotic (%)” value [1] is reported as 35%, the “Population Fragmented Nuclei (%)” value [1] is reported as 8% and the “Population Healthy Nuclei (%)” value [1] is reported as 53%. For the same molecule, the “Population Hoechst High Intensity Objects (%)” value [1] was 12%, the “Population Membrane Permeable-Phenotype (%)” value [1] was 0% and the “Population Mitochondria Different-Phenotype (%)” value [1] was 61%. The “Population Mitotic Cells (%)” value [1] was 64%, the “Population Normal (%)” value [1] was 87% and the “Population Pyknosed Nuclei (%)” value [1] was 38%. The “Population Tubulin-Different-Phenotype (%)” value [1] was 33%, the “Total Cell Count” value [1] was 303 and the “Population Apoptotic (%)” value [2] was 8%. For the same molecule, the “Population Fragmented Nuclei (%)” value [2] was 9%, the “Population Healthy Nuclei (%)” value [2] was 52% and the “Population Hoechst High Intensity Objects (%)” value [2] was 2%. For the same molecule, the “Population Membrane Permeable-Phenotype (%)” value [2] was 10%, the “Population Mitochondria Different-Phenotype (%)” value [2] was 9% and the “Population Mitotic Cells (%)” value [2] was 91%. For the same molecule, the “Population Normal (%)” value [2] was 97%, the “Population Tubulin-Different-Phenotype (%)” value [2] was 21% and the “Total Cell Count” value [2] was 198. For the same molecule, the “Population Apoptotic (%)” value [3] was 32%, the “Population Fragmented Nuclei (%)” value [3] was 6% and the “Population Healthy Nuclei (%)” value [3] was 54%. The “Population Hoechst High Intensity Objects (%)” value [3] was 6%, the “Population Membrane Permeable-Phenotype (%)” value [3] was 4% and the “Population Mitochondria Different-Phenotype (%)” value [3] was 70%. For the same molecule, the “Population Mitotic Cells (%)” value [3] was 67%, the “Population Normal (%)” value [3] was 93% and the “Population Pyknosed Nuclei (%)” value [3] was 38%. The “Population Tubulin-Different-Phenotype (%)” value [3] was 62%, the “Total Cell Count” value [3] was 432 and the “Population Apoptotic (%)” value [4] was 10%. The “Population Fragmented Nuclei (%)” value [4] was 9%, the “Population Healthy Nuclei (%)” value [4] was 29% and the “Population Hoechst High Intensity Objects (%)” value [4] was 5%. For the same molecule, the “Population Membrane Permeable-Phenotype (%)” value [4] was 11%, the “Population Mitochondria Different-Phenotype (%)” value [4] was 21% and the “Population Mitotic Cells (%)” value [4] was 89%. The “Population Normal (%)” value [4] was 94%, the “Population Pyknosed Nuclei (%)” value [4] was 60% and the “Population Tubulin-Different-Phenotype (%)” value [4] was 42%. For the same molecule, the “Total Cell Count” value [4] was 251, the “Population Apoptotic (%)” value [5] was 38% and the “Population Fragmented Nuclei (%)” value [5] was 9%. For the same molecule, the “Population Healthy Nuclei (%)” value [5] was 58%, the “Population Hoechst High Intensity Objects (%)” value [5] was 9% and the “Population Membrane Permeable-Phenotype (%)” value [5] was 1%. For the same molecule, the “Population Mitochondria Different-Phenotype (%)” value [5] was 44%, the “Population Mitotic Cells (%)” value [5] was 62% and the “Population Normal (%)” value [5] was 90%. For the same molecule, the “Population Pyknosed Nuclei (%)” value [5] was 31%, the “Population Tubulin-Different-Phenotype (%)” value [5] was 34% and the “Total Cell Count” value [5] was 349. For the same molecule, the “Population Apoptotic (%)” value [6] was 10%, the “Population Fragmented Nuclei (%)” value [6] was 10% and the “Population Healthy Nuclei (%)” value [6] was 63%. For the same molecule, the “Population Hoechst High Intensity Objects (%)” value [6] was 1%, the “Population Membrane Permeable-Phenotype (%)” value [6] was 14% and the “Population Mitochondria Different-Phenotype (%)” value [6] was 9%. For the same molecule, the “Population Mitotic Cells (%)” value [6] was 89%, the “Population Normal (%)” value [6] was 98% and the “Population Pyknosed Nuclei (%)” value [6] was 26%. The “Population Tubulin-Different-Phenotype (%)” value [6] was 18%, the “Total Cell Count” value [6] was 260 and the “Population Apoptotic (%)” value [7] was 31%. The “Population Fragmented Nuclei (%)” value [7] was 5%, the “Population Healthy Nuclei (%)” value [7] was 58% and the “Population Hoechst High Intensity Objects (%)” value [7] was 6%. The “Population Membrane Permeable-Phenotype (%)” value [7] was 3%, the “Population Mitochondria Different-Phenotype (%)” value [7] was 71% and the “Population Mitotic Cells (%)” value [7] was 68%. For the same molecule, the “Population Normal (%)” value [7] was 93%, the “Population Pyknosed Nuclei (%)” value [7] was 36% and the “Population Tubulin-Different-Phenotype (%)” value [7] was 88%. The “Total Cell Count” value [7] was 423, the “Population Apoptotic (%)” value [8] was 17% and the “Population Fragmented Nuclei (%)” value [8] was 9%. For the same molecule, the “Population Healthy Nuclei (%)” value [8] was 41%, the “Population Hoechst High Intensity Objects (%)” value [8] was 4% and the “Population Membrane Permeable-Phenotype (%)” value [8] was 15%. For the same molecule, the “Population Mitochondria Different-Phenotype (%)” value [8] was 25%, the “Population Mitotic Cells (%)” value [8] was 82% and the “Population Normal (%)” value [8] was 95%. The “Population Pyknosed Nuclei (%)” value [8] was 49%, the “Population Tubulin-Different-Phenotype (%)” value [8] was 78% and the “Total Cell Count” value [8] was 239. For the same molecule, the “Population Apoptotic (%)” value [9] was 43%, the “Population Fragmented Nuclei (%)” value [9] was 19% and the “Population Healthy Nuclei (%)” value [9] was 67%. The “Population Hoechst High Intensity Objects (%)” value [9] was 4%, the “Population Membrane Permeable-Phenotype (%)” value [9] was 3% and the “Population Mitochondria Different-Phenotype (%)” value [9] was 16%. For the same molecule, the “Population Mitotic Cells (%)” value [9] was 56%, the “Population Normal (%)” value [9] was 95% and the “Population Pyknosed Nuclei (%)” value [9] was 13%. The “Population Tubulin-Different-Phenotype (%)” value [9] was 15%, the “Total Cell Count” value [9] was 535 and the “Population Apoptotic (%)” value [10] was 14%. For the same molecule, the “Population Fragmented Nuclei (%)” value [10] was 13%, the “Population Healthy Nuclei (%)” value [10] was 76% and the “Population Hoechst High Intensity Objects (%)” value [10] was 3%. The “Population Membrane Permeable-Phenotype (%)” value [10] was 13%, the “Population Mitochondria Different-Phenotype (%)” value [10] was 5% and the “Population Mitotic Cells (%)” value [10] was 85%. The “Population Normal (%)” value [10] was 96%, the “Population Pyknosed Nuclei (%)” value [10] was 9% and the “Population Tubulin-Different-Phenotype (%)” value [10] was 20%. For the same molecule, the “Total Cell Count” value [10] was 437, the “Population Apoptotic (%)” value [11] was 37% and the “Population Fragmented Nuclei (%)” value [11] was 18%. For the same molecule, the “Population Healthy Nuclei (%)” value [11] was 69%, the “Population Hoechst High Intensity Objects (%)” value [11] was 8% and the “Population Membrane Permeable-Phenotype (%)” value [11] was 2%. The “Population Mitochondria Different-Phenotype (%)” value [11] was 46%, the “Population Mitotic Cells (%)” value [11] was 62% and the “Population Normal (%)” value [11] was 91%. The “Population Pyknosed Nuclei (%)” value [11] was 11%, the “Population Tubulin-Different-Phenotype (%)” value [11] was 79% and the “Total Cell Count” value [11] was 471. For the same molecule, the “Population Apoptotic (%)” value [12] was 27%, the “Population Fragmented Nuclei (%)” value [12] was 14% and the “Population Healthy Nuclei (%)” value [12] was 59%. For the same molecule, the “Population Hoechst High Intensity Objects (%)” value [12] was 4%, the “Population Membrane Permeable-Phenotype (%)” value [12] was 13% and the “Population Mitochondria Different-Phenotype (%)” value [12] was 24%. For the same molecule, the “Population Mitotic Cells (%)” value [12] was 72%, the “Population Normal (%)” value [12] was 95% and the “Population Pyknosed Nuclei (%)” value [12] was 25%. For the same molecule, the “Population Tubulin-Different-Phenotype (%)” value [12] was 74% and the “Total Cell Count” value [12] was 253.

From ChEMBL document CHEMBL4689842, “EUbOPEN Chemogenomics Library wave 1” (2021)
